Measurements: paper PMC6900553 (Acta Pharmaceutica Sinica. B, 2019)

How the values were obtained:
[1] = Caco-2 cell permeability assay; conditions: human
[2] = Pharmacokinetic study in rats; assay type: in vivo; conditions: Sprague-Dawley, rat, plasma; for AUC: mean ± SD, n = 3
[3] = Metabolic stability in dog liver microsomes; assay type: in vitro ADME; conditions: pH 7.4
Outline: (§1)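 Liver microsomes were incubated in PBS pH 7.4 at 37 °C with test compound at 1 μmol/L final (1.5 μmol/L in the microsome pre-mix, 0.75 mg/mL microsomes). The reaction was started with NADPH (6 mmol/L stock). Samples at 0, 5, 15, 30 and 45 min were quenched with acetonitrile containing internal standard, vortexed, centrifuged and analysed by LC–MS/MS. Results were expressed as % parent remaining, giving t1/2.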

[4] = system: A431 human tumor xenografts; assay: A431 human tumor xenograft study in nude mice; assay type: in vivo; conditions: A431 xenograft tumor tissue protein, Western blot
Outline: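 Athymic BALB/c nude mice, 4–6 weeks old, were implanted s.c. at one site with 1.5 × 10^7 A431 cells under anaesthesia. At 100–200 mm3, mice were randomised into four groups. Saline vehicle (0.1 mL/10 g) or test compound at 10 or 40 mg/kg was given i.g. daily for 27 days. Caliper tumour size and body weight were recorded every 2 days. Excised tumours were weighed, RIPA-extracted and Western blotted; mean ± SD, n = 3.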

[5] = Metabolic stability in mouse liver microsomes; assay type: in vitro ADME; conditions: pH 7.4
Outline: as §1

[6] = Metabolic stability in monkey liver microsomes; assay type: in vitro ADME; conditions: pH 7.4
Outline: as §1

[7] = Metabolic stability in rat liver microsomes; assay type: in vitro ADME; conditions: pH 7.4
Outline: as §1

Papp A→B at 90 min, 10 μmol/L [1] [×10⁻⁶ cm/s]	Papp B→A at 90 min, 10 μmol/L [1] [×10⁻⁶ cm/s]	efflux ratio at 90 min, 10 μmol/L [1]	MRT inf ([2]; iv, 10 mg/kg) [h]	AUC ([2]; iv, 10 mg/kg, AUCINF_plasma, i.v. 10 mg/kg) [ng·h/mL]	AUC ([2]; iv, 10 mg/kg, AUClast_plasma, i.v. 10 mg/kg) [ng·h/mL]	bioavailability ([2]; oral, 40 mg/kg) [%]	Cmax ([2]; po, 40 mg/kg) [ng/mL]	Tmax ([2]; po, 40 mg/kg) [h]	half-life ([2]; po, 40 mg/kg) [min]	AUC ([2]; po, 40 mg/kg, AUCINF_plasma, p.o. 40 mg/kg) [ng·h/mL]	AUC ([2]; po, 40 mg/kg, AUClast_plasma, p.o. 40 mg/kg) [ng·h/mL]	half-life at 1 μmol/L [3] [min]	half-life at 1 μmol/L [5] [min]	half-life at 1 μmol/L [6] [min]	half-life at 1 μmol/L [7] [min]	SMILES	p-EGFR and p-AKT in tumor extracts [4]
0.09 ± 0.03	22.18 ± 0.02	240	–	–	–	–	–	–	–	–	–	–	–	–	–	CC[C@H]1OC(=O)[C@H](C)[C@@H](O[C@H]2C[C@@](C)(OC)[C@@H](O)[C@H](C)O2)[C@H](C)[C@@H](O[C@@H]2O[C@H](C)C[C@H](N(C)C)[C@H]2O)[C@](C)(O)C[C@@H](C)C(=O)[C@H](C)[C@@H](O)[C@]1(C)O [Erythromycin]	–
8.37 ± 0.01	15.52 ± 0.02	–	4.54 ± 0.19	7800 ± 1460	7720 ± 1430	66.5 ± 22.8	1480 ± 395	4.33 ± 2.89	231 ± 21	20800	20500	34.5	8.38	4.66	21.2	COc1cc2ncnc(Nc3ccc(F)c(Cl)c3)c2cc1OCCCN1CCOCC1 [Gefitinib]	clearly inhibited
40.04 ± 0.05	30.92 ± 0.03	0.77	–	–	–	–	–	–	–	–	–	–	–	–	–	COCCc1ccc(OCC(O)CNC(C)C)cc1 (stereo not shown) [Metoprolol]	–
